# From the RNAGym collection of RNA variant scans (doi:10.1126/science.aae0568)
# Fewer inactive variants are shown than the library holds.
# B1: tRNA (parent)
# chain: GUUCCGUUGGCGUAAUGGUAACGCGUCUCCCUCCUAAGGAGAAGACUGCGGGUUCGAGUCCCGUACGGAACG
# Variants of: B1
# Experiment: yeast fitness relative to wild type (ratio to wild type); higher = fitter; tRNA-Arg(CCU), competitive growth, 37 C, YPD
# Outline: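 A pool of Saccharomyces cerevisiae strains, each with a tRNA-Arg(CCU) gene variant at the native genomic locus, was competed in YPD at 37°C for 24 hours across six parallel replicates. The variants had been chemically synthesised at a 3% per-site mutation rate over 69 sites, and gene amplicons before and after competition were read by 100-nucleotide paired-end sequencing. Darwinian fitness relative to wild type rested on changes in genotype frequencies. Genotypes required ≥ 100 starting reads, and estimates < 0.5 were set to 0.5.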
row,Variant,yeast fitness
1,GUUCCGUUGGCGUAAUGCUACCGCGUCUCCCUCCUAAGGAGAAGACUGCGGGUUCGAGUCCCGUACGGUACG [G18C A21C A69U],≤ 0.5
2,GUUCCGUUGGCGUAAUGCUAGCGCGUCUCCCUCCUAAGGAGAAGACUGCGGGUUCGAGUCCCGUAAGGAACG [G18C A21G C66A],≤ 0.5
3,GUUCCGUUGGCGUAAUGCUAGCGCGUCUCCCUCCUAAGGAGAAGACUGCGGGUUCGAGUCCCGUACGGAACG [G18C A21G],0.643
4,GUUCCGUUGGCGUAAUGCUGACGCGUCUACCUCCUAAGGAGAAGACUGUGGGUUCGAGUCCCGUACGGAACG [G18C A20G C29A C49U],≤ 0.5
5,GUUCCGUUGGCGUAAUGCUAAGGCGUCUCCCUCCUAAGGAGAAGACUGCGGGUUCGAGUCCCGUACGGCACG [G18C C22G A69C],≤ 0.5
6,GUUCCGUUGGCGUAAUGCUAAGGCGUCUCCCUCCUAAGAAGAAGACUGCGGGUUCGAGUCCCGUACGGAACG [G18C C22G G39A],≤ 0.5
7,GUUCCGUUGGCGUAAUGCUAACGGGUCUCCCUCCUAAGGAGAAGACUGCGGGUUCGAGUCCCGUACGGAGCG [G18C C24G A70G],≤ 0.5
8,GUUCCGUUGGCGUAAUGCUAACGAGUCUCCCUCCUAAGGAGAAGACUGCGGGUUCGAGUCCCGUACGGAACG [G18C C24A],≤ 0.5
9,GUUCCGUUGGCGUAAUGCUAACGCGUCUCCCUCCUGAGGAGAAGACUGCGGGUUCGAGUCACGUACGGAACG [G18C A36G C61A],≤ 0.5
10,GUUCCGUUGGCGUAAUGCUAACGCGUCUCCCUCCUAUGGAGAAGACUCAGGGUUCGAGUCCCGUACGGAACG [G18C A37U G48C C49A],≤ 0.5
11,GUUCCGUUGGCGUAAUGCUAACGGGUCUCCCUCCUCACGAGAAGACCGCGGGUUCGACUCCCGUACGGAACG [G18C C24G A36C G38C U47C G58C],≤ 0.5
12,GUUCCGUUGGCGUAAUGCUAGCGCGUCUCCCUCCUAAGGAGAAGACAGCGGGUUCGAGUCCCGUACCGAACG [G18C A21G U47A G67C],0.53
13,GUUCCGUUGGCGUAAUGAUAACGCGGCUCCCUCCUAAGGAGAAGACUGCCGGUUCGAGUCCCCUACGGAACG [G18A U26G G50C G63C],0.589
14,GUUCCGUUGGCGUAAUGCUAACGCGUCUCCCUCCUUAGGAGAAGACUGCGGGUUCGUGUCCCGUACGGAACG [G18C A36U A57U],≤ 0.5
15,GUUCCGUUGGCGUAAUGCUAACGCGUCUCCCUCCUAAGGAGAAGCCUGCGGGUUCGAGUCCCGUACGGAACG [G18C A45C],0.695
16,GUUCCGUUGGCGUAAUGCUAACGAGUCUCCCCCCUAAGGAGAAGACUGCGGGUUCGAGUCCCGUACGGAACG [G18C C24A U32C],0.55
17,GUUCCGUUGGCGUAAUGCUAACGCGUCUCCCUCCUAAGGAGAAGACUGCGGGUUCGAGUCCCGUCCGAAACG [G18C A65C G68A],≤ 0.5
18,GUUCCGUUGGCGUAAUGCUAACGCGUCUCCCUCCUAAGGGGGAGACUGCGGGUUCGACUCCCGUACGGAACG [G18C A40G A42G G58C],≤ 0.5
19,GUUCCGUUGGCGUAAUGAUAACGCGUCUCCCUCCAAAGGGGAAGACUGCGGGUUCGAGUCUCGUACGGAACG [G18A U35A A40G C61U],≤ 0.5

row,Variant,yeast fitness
1,GUUCCGUUGGCGUAAUGCUAACGCGUCUCCCUCCUAAGGAGACGACUGCGGAUUCGAGUCCCGUACGGAACG [G18C A43C G52A],0.502
2,GUUCCGUUGGCGUAAUGCUAACGCGUCUCCCUCCUAAGGAGAAGGCUGCUGGAUCGAGUCCCGUACGGAACG [G18C A45G G50U U53A],≤ 0.5
3,GUUCCGUUGGCGUAAUGCUAACGCGUCUCCCUCCUAAGGAGAAGUCUGCCGGUUGGAGUCCCGCACGGAACG [G18C A45U G50C C55G U64C],≤ 0.5
4,GUUCCGUUGGCGUAAUGAUAACGCGUCUCCCACCUAAGGAGAAGACUGCGGGCUCGAGUCCCGUACGGAACG [G18A U32A U53C],≤ 0.5
5,GUUCCGUUGGCGUAAUGCUAACGCGUCUCCCUCCUGCGGAGAAGACUGCGGGUUCGAGUCCCGUACGGAACG [G18C A36G A37C],≤ 0.5
6,GUUCCGUUGGCGUAAUGAUAACGCGUCUCCCUCCUAAGGAGAAGACUGCGGGGUCGAGUCCCGUACGGAACG [G18A U53G],≤ 0.5
7,GUUCCGUUGGCGUAAUGCUAAAGCGUCUCCCUCCUAAGGAGAAGACUGCGGGUUCGAGUCCCGUGCGGAACG [G18C C22A A65G],≤ 0.5
8,GUUCCGUUGGCGUAAUGAUAACGCGUCCCCCUCCUAAGGAGAAGACAGCGGGUUCGAGUCCCGUACGGAACG [G18A U28C U47A],≤ 0.5
9,GUUCCGUUGGCGUAAUGAUAACGCGUCCCCCUCCUAAGGAGAAGACUGCUGGUUCGAGUCCCGUACGGAACG [G18A U28C G50U],≤ 0.5
10,GUUCCGUUGGCGUAAUGCUAUCGCGUUUCCCUCCUAAGGAGAAGACUGCGGGUUCGAGUCCCGUACGGAACG [G18C A21U C27U],≤ 0.5
11,GUUCCGUUGGCGUAAUGCUAACGCGUCUCCCUCCUACGGAGAAGACUGCGGGUUCGAGUCCCGUACGGAACG [G18C A37C],0.641
12,GUUCCGUUGGCGUAAUGCUAACGCGUCUCCCUCCUAGGGAGAAGACUGCGGGUUCGAGUCCCGUACGGAACG [G18C A37G],0.577
13,GUUCCGUUGGCGUAAUGCUACCGCGUCUCGCUCCUAAGGAGAAGAGUGCGGGUUCGAGUCCCGUACGGAACG [G18C A21C C30G C46G],≤ 0.5
14,GUUCCGUUGGCGUAAUGCUAACGCGUCUCCCUCCUUAGGAGAAGACUGCGGGUUCGAGUCACCUACGGAACG [G18C A36U C61A G63C],≤ 0.5
15,GUUCCGUUGGCGUAAUGCUAACGCGUCUCCCUCCUAAGGAGAAGACUGCGGGUUCGCGUCCCGUACGGAACG [G18C A57C],0.627
16,GUUCCGUUGGCGUAAUGAUAACGCGUCUCCCUCCUAAGGAGAAGACUGCGGGAUCGAGUCCGGUACGGAACG [G18A U53A C62G],≤ 0.5
17,GUUCCGUUGGCGUAAUGCUAUCGUGUCACCCUCCUAAGGAGAAGACUGCGGGUUCGAGUCCCGUACGGAACG [G18C A21U C24U U28A],0.629
18,GUUCCGUUGGCGUAAUGCUAACGCGUCUCCCUCCUAAGGAGAAGACUGCGGGUUCGAGUCCCGUACGGCACG [G18C A69C],0.642
